# Screens: PubChem, several laboratories
# Sampled rows, rich in hits. Any-hit rate of the full collection: about 9.8%.
# PMI act satM6P: human PMI activators, high substrate, primary screen, biochemical, fluorescence intensity, near-saturating mannose 6-phosphate | Mannose-6-phosphate isomerase (Homo sapiens), P34949 | coupled PMI enzyme assay, resazurin fluorescence, 20 min; stronger effect = higher value; 1 = untreated enzyme, 0 = substrate-free blank | activation factor at 20 µM | 190,000 compounds, 0.34% hits;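 active means activation factor of 2 or more at 20 µM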
#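 Test system – human PMI in coupled enzyme assay · Timing – 20 min incubation at room temperature · Detection – Diaphorase-driven resazurin-to-resorufin fluorescence, excitation 544, emission 590 nm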
# m-calpain inh: inhibitors of pig calpain II, primary screen, biochemical, fluorogenic peptide substrate, 1536-well; purified calpain II, 30 min; inhibition, % at 16 µM; 220,000 compounds, 0.37% hits;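 active means inhibition above about 50%, limit read from the data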
# Rad51 HR inh: human RAD51 strand exchange inhibitors, primary screen, biochemical, fluorescence | DNA repair protein RAD51 homolog 1 (Homo sapiens), Q06609 | hRad51 DNA strand exchange, fluorescence dequenching | inhibition, % at 10 µM | 200,000 compounds, 0.085% hits | AID 1385, 2008;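 active means inhibition above 40% at the single screening dose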
# Target sequence (Q06609 whole entry, looked up): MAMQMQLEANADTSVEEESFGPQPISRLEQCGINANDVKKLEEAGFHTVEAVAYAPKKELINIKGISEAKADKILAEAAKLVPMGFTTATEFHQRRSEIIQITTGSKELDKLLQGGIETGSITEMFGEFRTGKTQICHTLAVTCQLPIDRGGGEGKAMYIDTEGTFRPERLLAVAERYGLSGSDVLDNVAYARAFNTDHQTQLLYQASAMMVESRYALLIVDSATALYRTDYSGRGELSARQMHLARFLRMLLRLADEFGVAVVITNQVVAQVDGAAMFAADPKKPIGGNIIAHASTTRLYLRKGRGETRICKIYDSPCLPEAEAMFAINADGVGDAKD
#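 Material: human Rad51–ssDNA filaments; Probe or stimulus: labelled 47-mer dsDNA for strand exchange; Doses: single 10 µM dose; Incubation: 37 °C 15-min filament assembly, 30-min compound preincubation, 15-min exchange; Technique: FRET fluorescence dequenching, excitation 485 nm, emission 520 nm; Measure: Fluorescence-based percent inhibition, control- and blank-normalised; Benchmarks: plate control and blank wells.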
# PMI activator: activators of human PMI, primary screen, biochemical, fluorescence intensity, near-Km mannose 6-phosphate; Mannose-6-phosphate isomerase (Homo sapiens), P34949; purified human PMI, coupled resazurin fluorescence, 20 min; stronger effect = higher value; 1 = vehicle control, 0 substrate-free wells; activation factor at 20 µM; 190,000 compounds, 0.005% hits; AID 1214, 2008;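 active means activation factor of 2 or more at 20 µM, relative to plate controls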
# WT yeast gro inh: growth inhibition of WT strain, primary screen, mitochondrial fusion inhibitor project, WT and mutant strains, chemical genetic; mitochondrial fusion phenotypic screen; 190,000 compounds, 2.1% hits; AID 1362, 2008; inhibition, % at 10 µM; in the data active means inhibition above about 58%; tested in S. cerevisiae
# L major viab: Leishmania major promastigote growth inhibition, primary screen | Leishmania major promastigotes, resazurin fluorescence viability | inhibition, % at 10 µM | 200,000 compounds, 9% hits | AID 1063, 2008; in the data active means inhibition above about 50%;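 further: promastigotes grown with compound for 44 hours at 28 °C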
# Hits are given with their value; i = inactive; nt = no result given.
SMILES,PMI act satM6P,m-calpain inh,Rad51 HR inh,PMI activator,WT yeast gro inh,L major viab
O=[N+]([O-])c1ccccc1S(=O)(=O)NCCC1=CCCCC1,i,i,nt,i,71,i
CC(/C=C/c1ccccc1)=N/NC(=O)c1cc([N+](=O)[O-])cc([N+](=O)[O-])c1,i,i,nt,i,i,82.9
O=C(CCOc1ccccc1F)N1CCN(c2ccccc2O)CC1,i,i,i,i,i,i
S=C(Nc1ccc(Oc2ccccc2)cc1)NC1CCCCCC1,i,i,i,i,69.1,i
CCOc1ccc(NS(=O)(=O)c2cc(OCC(N)=O)c(C)cc2Cl)cc1,i,i,i,i,i,i
CCn1c2ccccc2c2nnc(SCC(=O)N(C)C3CCS(=O)(=O)C3)nc21 (centres undefined),i,i,i,i,i,66.1
Cc1ccc(-c2[nH]c3ccccc3c2C(C[N+](=O)[O-])c2ccco2)cc1 (centres undefined),i,i,i,i,68.8,i
CN1/C(=C\P(=O)(N(C)C)N(C)C)C(C)(C)c2ccccc21,i,i,i,i,i,98.5
Cc1nc(C)c(C(=O)NNC(=O)Nc2ccc(Cl)cc2)s1,nt,i,i,nt,nt,nt
CN1CCN(C(=O)C2=C[C@H](c3csc4ccccc34)C[C@H](OCCCCO)O2)CC1,i,i,i,i,i,i
CC(OC(=O)c1ccc2ncsc2c1)C(=O)Nc1ncc(Cl)cc1Cl (centres undefined),i,i,i,i,i,i
Cc1ccc(NC(=O)C2C3CCCC2C3c2ccccc2)c(C)c1 (centres undefined),i,i,i,i,i,83.8
CCOC(=O)N1CCC(N2CCCC(C(=O)c3cc(F)ccc3OC)C2)CC1 (centres undefined),i,i,nt,i,i,82
C=CCn1c(COc2ccc(Cl)cc2)nnc1SCc1ccc(C#N)cc1,i,i,i,i,i,58
CCc1ccc2nc3nc(C)cc(C)c3c(N)c2c1,i,i,i,i,i,101
COc1ccc(OC)c(CNc2nc3ccccc3n2CCN2CCCCC2)c1,i,i,i,i,i,67
Cc1noc(NS(=O)(=O)c2ccc(NC(=O)C(CC(C)C)N3C(=O)c4ccccc4C3=O)cc2)c1C (centres undefined),nt,i,nt,nt,nt,nt
CCOC(=O)C1(Cc2ccc(Cl)cc2)CCN(Cc2cnc(N)nc2)CC1,i,i,i,i,i,53
COc1ccc(-c2noc(=O)n2CC(=O)N2CCC(Cc3ccccc3)CC2)cc1,i,i,i,i,i,96
O=C(N/N=C/c1c(O)ccc2ccccc12)c1ccc[n+](CCO)c1,i,i,i,i,i,i
C=CCn1c(=O)c2ccccc2n2c(Sc3nnnn3-c3ccccc3)nnc12,i,i,i,i,i,56
CCNc1nc(NC(C)CC)nc(ON=C(C)C)n1 (centres undefined),i,i,i,i,i,i
CC(=O)Nc1ccc(Nc2nc(Cl)nc(Nc3ccc(NC(C)=O)cc3)n2)cc1,nt,i,i,nt,i,i
CC1=NN(c2ccccc2)C(=O)C1=C(C)C,i,i,i,i,i,i
CN=c1scc(-c2ccc(Br)cc2)n1C,i,i,i,i,i,i
COc1ccc([N+](=O)[O-])cc1/C=N/Nc1nn[nH]n1,i,i,i,i,i,i
COc1ccc(/C=C/C(=O)Oc2ccc(C)c(C)c2)cc1OC,i,i,i,i,i,i
O=C(NCCCN1CCCCC1)c1ccc2c(=O)n(CCc3ccccc3)c(=O)[nH]c2c1,i,i,nt,i,i,57
